Experimental data: ChEMBL document CHEMBL1944546, “Structure-activity relationships of novel alkylides: 3-O-arylalkyl clarithromycin derivatives with improved antibacterial activities” (2012)
In brackets after ≈: the same amount, converted by molar mass.

How the values were obtained:
Streptococcus pneumoniae [1] = test: Antibacterial activity against efflux,penicillin-susceptible Streptococcus pneumoniae PU 09 by broth microdilution method; format: functional
Outline: (§1)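 MIC read by broth microdilution following CLSI (2010) guidance. The clinical isolates were identified by 16S rDNA sequencing and labelled by genotype and phenotype. S. aureus ATCC 29213 and S. pneumoniae ATCC 49619 were the control strains. Azithromycin, clarithromycin and 3-OH-clarithromycin were run as reference compounds.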

Staphylococcus aureus [2] = test: Antibacterial activity against methicillin-susceptible, inducible MLS-resistant Staphylococcus aureus PU 64 by broth microdilution method; format: functional
Outline: (§2)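 MIC by broth microdilution following CLSI (2010) recommendations, using clinical isolates identified by 16S rDNA sequencing and labelled by genotype and phenotype. S. aureus ATCC 29213 and S. pneumoniae ATCC 49619 were run as control strains, and azithromycin, clarithromycin and 3-OH-clarithromycin were tested as reference agents.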

[3] = tested on: Staphylococcus haemolyticus; test: Antibacterial activity against methicillin-resistant, coagulase-negative, constitutive MLS-resistant Staphylococcus haemolyticus PU 19 by broth microdilution method; format: functional; outline: as §2
Streptococcus pneumoniae [4] = test: Antibacterial activity against penicillin-, constitutive MLS-resistant Streptococcus pneumoniae PU 11 by broth microdilution method; format: functional; outline: as §2
Staphylococcus aureus [5] = test: Antibacterial activity against methicillin-, constitutive MLS-resistant […] by broth microdilution method; format: functional; outline: as §2
Streptococcus pneumoniae [6] = test: Antibacterial activity against erythromycin-susceptible Streptococcus pneumoniae ATCC 49619 by broth microdilution method; format: functional; outline: as §1
[7] = tested on: Streptococcus dysgalactiae; test: Antibacterial activity against efflux, erythromycin-resistant Streptococcus dysgalactiae A 1 by broth microdilution method; format: functional; outline: as §2
[8] = tested on: Staphylococcus epidermidis; test: Antibacterial activity against methicillin-resistant, constitutive MLS-resistant Staphylococcus epidermidis E2 by broth microdilution method; format: functional; outline: as §2
Streptococcus pyogenes [9] = test: Antibacterial activity against erythromycin-susceptible Streptococcus pyogenes A 3 by broth microdilution method; format: functional; outline: as §1
Staphylococcus hominis = test: Antibacterial activity against methicillin-resistant, coagulase-negative, inducible MLS-resistant Staphylococcus hominis E3 by broth microdilution method; format: functional; outline: as §2
Staphylococcus aureus [10] = test: Antibacterial activity against erythromycin-susceptible Staphylococcus aureus ATCC 29213 by broth microdilution method; format: functional; outline: as §1
Staphylococcus aureus [11] = test: Antibacterial activity against methicillin-, inducible MLS-resistant Staphylococcus aureus PU 32 by broth microdilution method
Streptococcus pneumoniae [12] = test: Antibacterial activity against penicillin-susceptible, constitutive MLS-resistant Streptococcus pneumoniae PU 27 by broth microdilution method; format: functional; outline: as §2
Streptococcus pyogenes [13] = test: Antibacterial activity against constitutive MLS-resistant Streptococcus pyogenes A 2 by broth microdilution method; format: functional; outline: as §2
[14] = tested on: Staphylococcus epidermidis; test: Antibacterial activity against methicillin-susceptible, inducible MLS-resistant Staphylococcus epidermidis E1 by broth microdilution method; format: functional; outline: as §2

Row | SMILES | MIC (Streptococcus pneumoniae [1]) [µg/mL] | MIC (Staphylococcus aureus [2]) [µg/mL] | MIC [3] [µg/mL] | MIC (Streptococcus pneumoniae [4]) [µg/mL] | MIC (Staphylococcus aureus [5]) [µg/mL] | MIC (Streptococcus pneumoniae [6]) [µg/mL] | MIC [7] [µg/mL] | MIC [8] [µg/mL] | MIC (Streptococcus pyogenes [9]) [µg/mL] | MIC (Staphylococcus hominis) [µg/mL] | MIC (Staphylococcus aureus [10]) [µg/mL] | MIC (Staphylococcus aureus [11]) [µg/mL] | MIC (Streptococcus pneumoniae [12]) [µg/mL] | MIC (Streptococcus pyogenes [13]) [µg/mL] | MIC [14] [µg/mL]
1 | CC[C@H]1OC(=O)[C@H](C)[C@@H](OC/C=C/c2cncnc2)[C@H](C)[C@@H](O[C@@H]2O[C@H](C)C[C@H](N(C)C)[C@H]2O)[C@](C)(OC)C[C@@H](C)/C(=N\O)[C@H](C)[C@H]2OC(=O)O[C@@]21C | 4 (≈ 5.34 µM) | 4 (≈ 5.34 µM) | > 256 | > 256 | > 256 | 0.5 (≈ 0.668 µM) | 1 (≈ 1.34 µM) | > 256 | 0.125 (≈ 0.167 µM) | > 256 | 8 (≈ 10.7 µM) | 8 (≈ 10.7 µM) | 32 (≈ 42.7 µM) | > 256 | > 256
2 | C=CCO[C@H]1[C@H](C)[C@@H](O[C@@H]2O[C@H](C)C[C@H](N(C)C)[C@H]2O)[C@](C)(OC)C[C@@H](C)C(=O)[C@H](C)[C@@H](O)[C@](C)(O)[C@@H](CC)OC(=O)[C@@H]1C | 64 (≈ 102 µM) | – | > 256 | > 256 | – | 32 (≈ 50.8 µM) | – | – | – | – | > 256 | 256 (≈ 406 µM) | 128 (≈ 203 µM) | – | –
3 | C=CCO[C@H]1[C@H](C)[C@@H](O[C@@H]2O[C@H](C)C[C@H](N(C)C)[C@H]2O)[C@](C)(OC)C[C@@H](C)C(=O)N[C@H](C)[C@@H](O)[C@](C)(O)[C@@H](CC)OC(=O)[C@@H]1C | > 256 | – | > 256 | > 256 | – | > 256 | – | – | – | – | > 256 | > 256 | > 256 | – | –
4 | CC[C@H]1OC(=O)[C@H](C)[C@@H](OC/C=C/c2cccnc2)[C@H](C)[C@@H](O[C@@H]2O[C@H](C)C[C@H](N(C)C)[C@H]2O)[C@](C)(OC)C[C@@H](C)/C(=N\OCc2ccccc2Cl)[C@H](C)[C@H]2OC(=O)O[C@@]21C | 8 (≈ 9.17 µM) | – | 32 (≈ 36.7 µM) | 16 (≈ 18.3 µM) | – | 4 (≈ 4.58 µM) | – | – | – | – | 32 (≈ 36.7 µM) | 32 (≈ 36.7 µM) | 16 (≈ 18.3 µM) | – | –
5 | CC[C@H]1OC(=O)[C@H](C)[C@@H](O[C@H]2C[C@@](C)(OC)[C@@H](O)[C@H](C)O2)[C@H](C)[C@@H](O[C@@H]2O[C@H](C)C[C@H](N(C)C)[C@H]2O)[C@](C)(OC)C[C@@H](C)C(=O)[C@H](C)[C@@H](O)[C@]1(C)O [CLARITHROMYCIN] | 4 (≈ 5.35 µM) | 2 (≈ 2.67 µM) | > 256 | > 256 | > 256 | 0.032 (≈ 0.0428 µM) | 8 (≈ 10.7 µM) | > 256 | 0.032 (≈ 0.0428 µM) | > 256 | 0.25 (≈ 0.334 µM) | 1 (≈ 1.34 µM) | 1 (≈ 1.34 µM) | > 256 | > 256
6 | CC[C@H]1OC(=O)[C@H](C)[C@@H](OCCCc2cncnc2)[C@H](C)[C@@H](O[C@@H]2O[C@H](C)C[C@H](N(C)C)[C@H]2O)[C@](C)(OC)C[C@@H](C)/C(=N\OCc2ccccc2Cl)[C@H](C)[C@H]2OC(=O)O[C@@]21C | 2 (≈ 2.28 µM) | > 256 | > 256 | > 256 | > 256 | 1 (≈ 1.14 µM) | 4 (≈ 4.57 µM) | > 256 | 1 (≈ 1.14 µM) | > 256 | 16 (≈ 18.3 µM) | 16 (≈ 18.3 µM) | 32 (≈ 36.6 µM) | 32 (≈ 36.6 µM) | > 256
7 | CC[C@H]1OC(=O)[C@H](C)[C@@H](OC/C=C/c2cncc3ccccc23)[C@H](C)[C@@H](O[C@@H]2O[C@H](C)C[C@H](N(C)C)[C@H]2O)[C@](C)(OC)C[C@@H](C)/C(=N\OCc2ccccc2Cl)[C@H](C)[C@H]2OC(=O)O[C@@]21C | 16 (≈ 17.3 µM) | – | 128 (≈ 139 µM) | 32 (≈ 34.7 µM) | – | 16 (≈ 17.3 µM) | – | – | – | – | 64 (≈ 69.4 µM) | 256 (≈ 277 µM) | 32 (≈ 34.7 µM) | – | –
8 | CC[C@H]1OC(=O)[C@H](C)[C@@H](OC/C=C/c2cncnc2)[C@H](C)[C@@H](O[C@@H]2O[C@H](C)C[C@H](N(C)C)[C@H]2O)[C@](C)(OC)C[C@@H](C)/C(=N\OCc2ccccc2)[C@H](C)[C@H]2OC(=O)O[C@@]21C | 4 (≈ 4.77 µM) | – | > 256 | 64 (≈ 76.3 µM) | – | 2 (≈ 2.38 µM) | – | – | – | – | 32 (≈ 38.1 µM) | 32 (≈ 38.1 µM) | 64 (≈ 76.3 µM) | – | –
9 | CC[C@H]1OC(=O)[C@H](C)[C@@H](OC/C=C/c2ccc(-n3ccnc3)cc2)[C@H](C)[C@@H](O[C@@H]2O[C@H](C)C[C@H](N(C)C)[C@H]2O)[C@](C)(OC)C[C@@H](C)/C(=N\OCc2ccccc2Cl)[C@H](C)[C@H]2OC(=O)O[C@@]21C | 16 (≈ 17.1 µM) | – | 32 (≈ 34.1 µM) | 32 (≈ 34.1 µM) | – | 16 (≈ 17.1 µM) | – | – | – | – | 32 (≈ 34.1 µM) | 32 (≈ 34.1 µM) | 32 (≈ 34.1 µM) | – | –
